Measurements from paper PMC12130796 (Clinical Cancer Research, 2025).
Like-named read-outs stand apart in the source and are kept apart here. Blank lines part the entries; values can stand above or below the compound they belong to.

How the values were obtained:
[1] = Plasma pharmacokinetics of paclitaxel and metabolites; type: in vivo, human
[2] = tested on: serine 10-phosphorylated histone H3 (pHH3); test: pHH3 quantitative immunofluorescence; type: in vivo, human; settings: C1D2 biopsies (after paclitaxel alone) relative to baseline, P = 0.0031
In short: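 Adult patients with solid tumours received IV test taxane on days 1, 8 and 15 of 28-day cycles, with oral kinase inhibitor started C1D3 during dose expansion. 18-gauge core biopsies were taken at baseline, C1D2 and C1D28, snap-frozen, thawed in neutral buffered formalin, paraffin-embedded and cut at 5 micron for quantitative IFA. Per-patient means were compared by unpaired t test assuming unequal variances.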

[3] = tested on: patients with relapsed ovarian sex cord–stromal tumors; settings: weekly paclitaxel monotherapy, phase 2 arm, 32 patients (84% AOGCT); cited from earlier work
[4] = tested on: E-cadherin, vimentin; test: EMT immunofluorescence assay in tumor biopsies, log10; type: in vivo, human; settings: single-agent paclitaxel, C1D2 biopsies
[5] = tested on: patients with AOGCT; settings: case report, one patient with AOGCT, cited from earlier work
[6] = Plasma pharmacokinetics of nilotinib in the combination; type: in vivo; settings: human, oral, Mean nilotinib AUC(0–24hours)
[7] = cited from earlier work
[8] = tested on: CYP2C8; settings: cited from earlier work
[9] = tested on: AOGCT KGN cells; settings: read-out: EC50, inhibition of proliferation; KGN cells in vitro; cited from earlier work
[10] = tested on: OATP1B2; settings: via inhibition of OATP1B2 in dorsal root ganglia cells; cited from earlier work

SMILES: CC(=O)O[C@H]1C(=O)[C@@]2(C)[C@H]([C@H](OC(=O)c3ccccc3)[C@]3(O)C[C@H](OC(=O)[C@H](O)[C@@H](NC(=O)c4ccccc4)c4ccccc4)C(C)=C1C3(C)C)[C@]1(OC(C)=O)CO[C@@H]1C[C@@H]2O [paclitaxel]
Dose proportionality of plasma concentrations ([1]; across the two doses tested (60 and 80 mg/m^2)): dose-proportional | Change in mitotic arrest marker pHH3 [2]: significant increase | Progression-free survival [3]: 14.7 months | Change in tumor EMT phenotype [4]: no obvious biologically relevant changes in EMT phenotype

SMILES: Cc1ccc(NC(=O)c2ccc(CN3CCN(C)CC3)cc2)cc1Nc1nccc(-c2cccnc2)n1 [Imatinib]
Duration of stable disease ([5]; ref 36): over 16 months | Duration of stable disease ([5]; ref 37): 12 months

AUC(0-t) ([6]; day 8, DL2 (300 mg nilotinib twice daily, 80 mg/m^2 paclitaxel)): 51.2 µM·h | AUC(0-t) ([6]; day 8, DL3 (400 mg nilotinib twice daily, 80 mg/m^2 paclitaxel)): 90.4 µM·h
SMILES: Cc1cn(-c2cc(NC(=O)c3ccc(C)c(Nc4nccc(-c5cccnc5)n4)c3)cc(C(F)(F)F)c2)cn1 [nilotinib]
Effect of nilotinib coadministration on plasma paclitaxel exposures ([1]; day 8 vs day 1, DL2 vs DL3): does not modulate plasma paclitaxel exposures | Published mean AUC(0–24hours) ([7]; nilotinib monotherapy): 3,848 ± 1,116 μmol/L × minutes | Cmax ([7]; read-out: Clinical Cmax, 300 mg twice-daily dosing): ~2000 nM | Effect on CYP2C8-mediated 6α-hydroxypaclitaxel formation [8]: inhibits | EC50 [9]: 13.1 µM | Effect on paclitaxel-induced peripheral neuropathy [10]: attenuates paclitaxel-induced peripheral neuropathy
